In the library only some 1.7% were active in any assay of this set; here they are far more common.
Rce1 inh – blocks yeast Ras-converting enzyme. Q03530. yeast membranes, quenched prenylated peptide cleavage fluorescence. calls only. 290,000 tested, 0.27% active. AID 2563;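 active means fall in fluorescence gain of 50% or more versus controls, with final raw signal at or below 3038400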;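 further: plate controls were neutral control wells for no effect and wells lacking membranes for full effect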
Target sequence (Q03530 whole entry, looked up): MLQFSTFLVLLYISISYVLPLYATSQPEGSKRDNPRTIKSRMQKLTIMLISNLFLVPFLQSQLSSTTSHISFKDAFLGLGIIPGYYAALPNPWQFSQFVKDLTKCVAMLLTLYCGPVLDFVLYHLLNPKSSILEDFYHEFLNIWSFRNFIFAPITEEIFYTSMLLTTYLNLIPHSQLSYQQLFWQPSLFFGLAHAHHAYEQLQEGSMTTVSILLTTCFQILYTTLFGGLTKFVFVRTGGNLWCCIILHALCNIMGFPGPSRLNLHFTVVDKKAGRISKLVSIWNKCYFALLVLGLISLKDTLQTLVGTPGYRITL
CAL PDZ FP-1 – CAL PDZ (human) peptide binding inhibition; inhibition, % at 24.9 µM; purified CAL PDZ, TMR-peptide fluorescence polarization, 1 h; AID 602252; 300,000 tested, 0.92% active;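 active means mean inhibition of at least 30% with at least half of replicates also reaching 30%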;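 further: 0% = DMSO neutral control and 100% = excess unlabeled competitor peptide PRC23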
CAL PDZ FP-2 – human CAL PDZ-peptide interaction inhibition; purified CAL PDZ, TMR-peptide fluorescence polarization, 1 h; inhibition, % at 20 µM; 330,000 tested, 0.02% active; Q9HD26; AID 504414;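 active means highest replicate inhibition of at least 40%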;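 further: plate controls were DMSO neutral control wells for no effect and unlabeled competitor peptide control wells for full effect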
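Material: tagged CAL PDZ domain; buffer or medium: 25 mM sodium phosphate pH 7.4, 150 mM NaCl, TCEP, IgG, Thesit; compound dosing: single point, 20 µM; schedule: 1 h incubation at room temperature before polarization reading; measured by: FP readout, S and P plane fluorescence; read-out basis: percent inhibition from loss of millipolarization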
ARNT TACC3 PPI – ARNT/TACC3 interaction disruption | inhibition, % at 9.99 µM | AID 623870 | 390,000 tested, 0.66% active | Q9Y6A5 | AlphaScreen His-ARNT PAS-B/GST-TACC3 binding, luminescence; TACC3 fragment carries E629A point mutation;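 active means mean inhibition of replicates at least 50% and at least half of replicates each reaching 50%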;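 further: 0% = complete ARNT plus TACC3 wells and 100% = ARNT alone without TACC3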
AI-2 QS mod – modulators of Vibrio harveyi AI-2 quorum sensing system; Vibrio harveyi JMH597 AI-2 luminescence/OD600 ratio, 9 h; stronger effect = lower value; strain lacks LuxN and CqsS sensors; 0 = neutral-control median; activity change, % at 7.5 µM; 300,000 tested, 0.4% active; AID 2094; in the data active means activity change below about -75%, passing the limit was not always enough;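 further: luminescence divided by OD600 gain over 9 h not by final OD600 alone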
ARNT Alpha ctr – counter-screen for ARNT/TACC3 inhibitors: AlphaScreen artifacts. AC50, µM (highest dose often 68 µM), for inactives: at the top dose activity change, negative = signal decrease. 1,200 tested, 50% active. His-ARNT PASB-GST AlphaScreen artifact counter-screen, luminescence. shares compounds with ARNT TACC3 PPI;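 active means every separate test run was called active for a drop in luminescence, with AC50 within twice the top valid dose, actives reach about 71 µM in these data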
Active calls of the source: *; i = inactive; . = no result given; + = active, no number; [ ] = another dose, or the depositor's remark.

SMILES	Rce1 inh	CAL PDZ FP-1	CAL PDZ FP-2	ARNT TACC3 PPI	AI-2 QS mod	ARNT Alpha ctr
CCOc1ccc(C2=Nn3c(nnc3-c3ccco3)SC2)cc1	i	-3	23	4	-2	.
O=C(C[C@H]1C[C@H]2c3cc(NC(=O)NC4CCCCC4)ccc3O[C@H]2[C@H](CO)O1)NCc1ccccc1	.	.	.	+	.	1%[38 µM]
O=C(Nc1nnc(SCc2ccc(F)cc2)s1)c1ccccn1	i	-1	0	79*	70	17µM*
Cn1c(NC(=O)c2cc(-c3ccccc3)on2)nc2ccccc21	.	.	.	.	.	-9%[38 µM]
COc1ccc(-c2cnc3c(c2)C(=O)N([C@@H](C)CO)C[C@@H](C)[C@@H](CN(C)Cc2cccnc2)O3)cc1	.	.	.	85*	.	-5%[38 µM]
Cc1cc(SCC(=O)N2CCCC2=O)nc2c(C)cccc12	i	0	-2	-3	10	.
CCC(COC)Oc1cc(NCc2ccccc2)c2ncn(C(C)C)c2c1 (centres undefined)	.	2	0	56*	.	34µM*
COC(=O)c1sc(N)c(C(=O)OC)c1Cn1ncc(Cl)c(Cl)c1=O	i	4	1	52*	21	-10%
O=C1CCCCC1Nc1ccc([N+](=O)[O-])cc1 (centres undefined)	.	-6	-1	4	.	.
CCN(CC)S(=O)(=O)c1cccc(-c2nnc(SCC(=O)NC)n2CCc2ccccc2)c1	i	0	1	-1	0	.
CCCCn1c(N)c(N(CCOC)C(=O)c2cnccn2)c(=O)[nH]c1=O	i	0	0	.	9	.
COc1cccc(NC(=O)CN(C)CC(=O)Nc2cccc(C(F)(F)F)c2)c1	i	-18	-1	-7	11	.
CCCCNC(=O)CCC(=O)N1CCN(C(c2ccccc2)c2ccccc2)CC1	i	-6	-1	49*	0	-8%
Cc1nc2ncnn2c(N2CCN(C(c3ccccc3)c3ccccc3)CC2)c1C	i	.	-2	-5	6	.
COc1ccc(CNC(=O)c2nc(S(=O)(=O)Cc3ccccc3)ncc2Cl)cc1	i	0	-2	-4	4	.
Cc1cc(C)cc(-n2ncc3c2CCCC3NC(=O)c2cc(C)[nH]n2)c1 (centres undefined)	.	-5	-3	0	29	.
O=C(NCCOCC(F)(F)C(F)F)c1cc(F)c(F)cc1Cl	i	1	1	-1	4	.
O=C(C[C@H]1CC[C@H]2[C@@H](COC[C@@H](O)CN2C(=O)Nc2ccc(Cl)cc2)O1)NCC1CC1	.	.	.	2	.	.
Clc1ccc(-c2nnc(SCc3nc(-c4ccccc4)no3)o2)cc1	i	.	0	-4	22	.
NNc1nnc(-c2ccccc2)c(-c2ccccc2)n1	i	-1	0	52*	30	51µM*
O=C(O)C1CCCCC1C(=O)NCCCn1ccnc1 (centres undefined)	i	.	0	67*	25	-6%
Clc1cccc(CN2CCc3c([nH]c4ccccc34)C2)c1	.	-7	0	0	.	.
Cc1ccc(C)c(S(=O)(=O)N2CCCOC2CNC(=O)C(=O)NCc2ccco2)c1 (centres undefined)	i	-3	0	-3	33	.
COc1cccc(/C=N/Nc2ccnc(=O)[nH]2)c1O	i	5	.	57*	54	60µM*
Cc1nnc(NC(=O)CSc2nnc(CNC(=O)c3ccc(F)cc3)o2)s1	i	-2	0	46*	33	-8%
C=CCNC(=O)NC(=O)COC(=O)/C=C/c1cccc([N+](=O)[O-])c1	i	1	-1	-2	19	.
CC(C)CCCC(C)NC(=O)c1cc(S(=O)(=O)N2CCCCC2)ccc1N1CCOCC1 (centres undefined)	.	0	-1	-3	.	.

Screening data deposited in PubChem by Broad Institute.
